Source: ChEMBL document CHEMBL1145200, “4-Benzyl and 4-benzoyl-3-dimethylaminopyridin-2(1H)-ones: in vitro evaluation of new C-3-amino-substituted and C-5,6-alkyl-substituted analogues against clinically important HIV mutant strains” (J Med Chem, 2005)

What was measured:
[1] = test system: Human immunodeficiency virus 1; assay: In vitro inhibitory concentration against HIV-1 Y181C mutant strain; type: functional, organism-based
In short: (§1)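 MT4 human T-lymphoblastoid cells, grown in RPMI 1640 with 10% fetal calf serum and antibiotics at 37 °C under 5% CO2. Mutant HIV-1 strains were added at 200 CCID50/well with 30 000 cells/well across a compound concentration range. After 5 days at 37 °C, viability was read by MTT colorimetry. EC50 is the concentration giving 50% infection relative to the drug-free control.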

[2] = test system: Human immunodeficiency virus 1; assay: In vitro inhibitory concentration value against HIV K103N and Y181C mutant strain; type: functional, organism-based; in short: as §1
[3] = test system: Human immunodeficiency virus 1; assay: In vitro inhibitory concentration against HIV L100I and K103N mutant strain; type: functional, organism-based; in short: as §1
[4] = test system: Human immunodeficiency virus 1; assay: Selective index value (ratio of CC50 to IC50 value)against HIV LAI cell line; type: functional
In short: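 Ratio of CC50 to IC50 against LAI. CC50 came from mock-infected MT4 cultures (30 000 cells/well) given the same compound concentration range, run in parallel with LAI-infected cultures (200 CCID50/well). Incubation was 5 days at 37 °C in 5% CO2, with MTT viability read-out.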

[5] = test system: Human immunodeficiency virus 1; assay: In vitro inhibitory concentration against HIV F227L and V106A mutant strain; type: functional, organism-based; in short: as §1
[6] = test system: Human immunodeficiency virus 1; assay: In vitro inhibitory concentration against HIV K103N mutant strain; type: functional, organism-based; in short: as §1
[7] = test system: Human immunodeficiency virus 1; assay: In vitro inhibitory concentration against HIV L100I mutant strain; type: functional, organism-based; in short: as §1
[8] = test system: Human immunodeficiency virus 1; assay: In vitro inhibitory concentration against HIV Y188L mutant strain; type: functional, organism-based; in short: as §1
[9] = test system: Human immunodeficiency virus 1; assay: In vitro inhibitory concentration against HIV LAI cell line; type: functional, organism-based; conditions: Human immunodeficiency virus 1, LAI
In short: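 HIV-1 LAI was added at 200 CCID50/well to MT4 human T-lymphoblastoid cells (30 000 cells/well) across a concentration range of compound. Cells were grown in RPMI 1640 with 10% fetal calf serum and antibiotics. After 5 days at 37 °C in 5% CO2, cell viability was read by MTT colorimetry. EC50 was the concentration giving 50% infection versus the drug-free control.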

[10] = test system: Human immunodeficiency virus 1; assay: In vitro inhibitory concentration against HIV K101E and K103N mutant strain; type: functional, organism-based; in short: as §1
[11] = test system: Human immunodeficiency virus 1; assay: In vitro inhibitory concentration against HIV E138K mutant strain; type: functional, organism-based; in short: as §1
[12] = test system: Human immunodeficiency virus 1; assay: In vitro inhibitory concentration against HIV F227C mutant strain; type: functional, organism-based; in short: as §1
[13] = test system: Human immunodeficiency virus 1; assay: In vitro inhibitory concentration against HIV G190A mutant strain; type: functional, organism-based; in short: as §1
[14] = test system: Human immunodeficiency virus 1; assay: In vitro inhibitory concentration against HIV G190S mutant strain; type: functional, organism-based; in short: as §1
[15] = test system: Human immunodeficiency virus 1; assay: In vitro inhibitory concentration against HIV K101E mutant strain; type: functional, organism-based; in short: as §1
[16] = test system: Human immunodeficiency virus 1; assay: In vitro inhibitory concentration against HIV V179E mutant strain; type: functional, organism-based; in short: as §1

Compound	IC50 [1]	SI [4]	IC50 [6]	IC50 [8]	IC50 [9]	further results
CCc1c(C)[nH]c(=O)c(N(C)CCOC)c1Cc1cccc(/C=C/C#N)c1	40 nM	10000	20 nM	316 nM	1 nM	IC50 [2]: 398 nM; IC50 [3]: 50 nM; IC50 [5]: 1000 nM; IC50 [7]: 8 nM
Cc1cc(C)cc(Cc2cc[nH]c(=O)c2N(C)C)c1	100000 nM	10	39800 nM	–	7940 nM	–
CCc1c(C)[nH]c(=O)c(NCc2ccccc2)c1Cc1cc(C)cc(C)c1	10000 nM	251	3160 nM	–	251 nM	–
CCc1c(CO)nc(O)c(N(C)C)c1C(=O)c1cc(C)cc(C)c1	72 nM	12600	3 nM	631 nM	1 nM	IC50 [2]: 149 nM; IC50 [3]: 20 nM; IC50 [5]: 794 nM; IC50 [10]: 7 nM; IC50 [11]: 4 nM; IC50 [12]: 234 nM; IC50 [13]: 3 nM; IC50 [14]: 2 nM; IC50 [15]: 5 nM; IC50 [7]: 1 nM; IC50 [16]: 1 nM
CCc1c(C)[nH]c(=O)c(N(C)CCCSC)c1Cc1cc(C)cc(C)c1	501 nM	398	1000 nM	–	25 nM	–
CCc1c(C)[nH]c(=O)c(NC(=S)Nc2ccccc2)c1Cc1cccc(C)c1	–	25	–	–	3160 nM	–
CCc1c(C)[nH]c(=O)c(N(C)CCOC)c1Cc1cc(C)cc(C)c1	316 nM	20000	63 nM	100 nM	2 nM	IC50 [2]: 3340 nM; IC50 [3]: 121 nM; IC50 [5]: 2510 nM; IC50 [10]: 69 nM; IC50 [11]: 10 nM; IC50 [12]: 339 nM; IC50 [13]: 16 nM; IC50 [14]: 42 nM; IC50 [15]: 10 nM; IC50 [7]: 3 nM; IC50 [16]: 3 nM
CCc1c(C)[nH]c(=O)c(N(C)CCCO)c1Cc1cccc(C)c1	1580 nM	31600	316 nM	5010 nM	3 nM	–
COCCc1c(C)nc(O)c(N(C)C)c1C(=O)c1cccc(C)c1	1260 nM	7940	158 nM	10000 nM	4 nM	–
CCCc1c(C)[nH]c(=O)c(N(C)C)c1Cc1cc(C)cc(C)c1	316 nM	2000	79 nM	631 nM	50 nM	–
CCc1[nH]c(=O)c(N(C)C)c(Cc2cc(C)cc(C)c2)c1C	251 nM	10000	100 nM	5010 nM	10 nM	–
CCc1c(C)[nH]c(=O)c(N(Cc2ccccc2)Cc2ccccc2)c1Cc1cc(C)cc(C)c1	79400 nM	1	50100 nM	–	100000 nM	–
CCc1c(C)nc(O)c(NC(=S)NC(=O)c2ccccc2)c1Cc1cccc(C)c1	100000 nM	16	100000 nM	100000 nM	6310 nM	–
CCNc1c(Cc2cc(C)cc(C)c2)c(CC)c(C)[nH]c1=O	100000 nM	126	316 nM	100000 nM	16 nM	–
CCc1c(C)[nH]c(=O)c(NC(N)=S)c1Cc1cccc(C)c1	–	316	–	–	316 nM	–
CCC(=O)Nc1c(Cc2cc(C)cc(C)c2)c(CC)c(C)[nH]c1=O	100000 nM	25	100000 nM	–	3980 nM	–
CCOCCN(C)c1c(Cc2cccc(C)c2)c(CC)c(C)[nH]c1=O	–	7940	–	–	13 nM	–
CCc1c(C)[nH]c(=O)c(N(C)CCC#N)c1Cc1cccc(C)c1	–	6310	–	–	16 nM	–
CCCNc1c(Cc2cc(C)cc(C)c2)c(CC)c(C)[nH]c1=O	15800 nM	398	1580 nM	100000 nM	20 nM	–
CCc1c(C)[nH]c(=O)c(N2CCCCC2)c1Cc1cc(C)cc(C)c1	39800 nM	158	63100 nM	–	631 nM	–
CCc1c(C)[nH]c(=O)c(N2CCOCC2)c1Cc1cc(C)cc(C)c1	10000 nM	251	100000 nM	–	158 nM	–
CCCC(=O)Nc1c(Cc2cc(C)cc(C)c2)c(CC)c(C)[nH]c1=O	100000 nM	1	100000 nM	–	100000 nM	–
COCCCc1c(C)nc(O)c(N(C)C)c1C(=O)c1cc(C)cc(C)c1	50 nM	12600	10 nM	200 nM	2 nM	IC50 [7]: 8 nM

Compound	IC50 [1]	SI [4]	IC50 [6]	IC50 [8]	IC50 [9]	further results
CCCN(C)c1c(Cc2cc(C)cc(C)c2)c(CC)c(C)[nH]c1=O	398 nM	6310	100 nM	–	16 nM	–
CCc1c(C)[nH]c(=O)c(N(C)CCCCCO)c1Cc1cccc(C)c1	1580 nM	6310	501 nM	5010 nM	10 nM	–
CCc1c(C)[nH]c(=O)c(N(C)CCCCCO)c1Cc1cc(C)cc(C)c1	126 nM	12600	100 nM	2510 nM	4 nM	–
Cc1cc(C)cc(Cc2cc(C)[nH]c(=O)c2N(C)C)c1	79400 nM	251	31600 nM	100000 nM	398 nM	–
CCc1c(C)[nH]c(=O)c(NC(C)=O)c1Cc1cc(C)cc(C)c1	25100 nM	251	20000 nM	100000 nM	398 nM	–
CCc1c(C)[nH]c(=O)c(N(C)CCCC#N)c1Cc1cccc(C)c1	2000 nM	12600	316 nM	3160 nM	5 nM	–
CCCCNc1c(Cc2cc(C)cc(C)c2)c(CC)c(C)[nH]c1=O	5010 nM	398	2000 nM	–	126 nM	–
Cc1cc(C)cc(Cc2c(C)c(C(C)C)[nH]c(=O)c2N(C)C)c1	–	126	–	–	794 nM	–
CCc1c(C)[nH]c(=O)c(N(C)CCO)c1Cc1cccc(C)c1	1260 nM	7940	794 nM	12600 nM	5 nM	–
CCc1c(C)[nH]c(=O)c(NC)c1Cc1cc(C)cc(C)c1	1000 nM	5010	79 nM	2000 nM	10 nM	–
CCc1nc(O)c(N(C)C)c(C(=O)c2cccc(C)c2)c1C	–	1000	–	–	100 nM	–
CCNC(=S)Nc1c(Cc2cccc(C)c2)c(CC)c(C)[nH]c1=O	–	4	–	–	25100 nM	–
Cc1ccnc2c1NC(=O)c1cccnc1N2C1CC1 [NEVIRAPINE]	10000 nM	–	–	100000 nM	–	IC50 [2]: 100000 nM; IC50 [5]: 163 nM; IC50 [11]: 50 nM; IC50 [12]: 135 nM; IC50 [14]: 44 nM; IC50 [16]: 195 nM
Cc1cc(C)cc(Cc2c(C)c(C)[nH]c(=O)c2N(C)C)c1	398 nM	2000	398 nM	3160 nM	5 nM	–
Cc1cc(C)cc(Cc2c(CC(C)C)c(C)[nH]c(=O)c2N(C)C)c1	158 nM	2000	63 nM	398 nM	50 nM	–
Cc1cccc(C(=O)c2c(C)c(C)nc(O)c2N(C)C)c1	2000 nM	6310	398 nM	50100 nM	16 nM	–
CCc1c(C)[nH]c(=O)c(NC=O)c1Cc1cc(C)cc(C)c1	7940 nM	1260	794 nM	316 nM	79 nM	–
CCCCN(CCCC)c1c(Cc2cc(C)cc(C)c2)c(CC)c(C)[nH]c1=O	100000 nM	2	100000 nM	–	50100 nM	–
CCc1c(C)[nH]c(=O)c(-n2cccc2)c1Cc1cc(C)cc(C)c1	1260 nM	1260	398 nM	2000 nM	12.6 nM	–
CCc1c(C)nc(O)c(N(C)CCOC)c1C(=O)c1cccc(C)c1	631 nM	79400	20 nM	1260 nM	1 nM	IC50 [2]: 2810 nM; IC50 [3]: 17 nM; IC50 [5]: 251 nM; IC50 [10]: 15 nM; IC50 [11]: 3 nM; IC50 [12]: 224 nM; IC50 [13]: 3 nM; IC50 [14]: 3 nM; IC50 [15]: 3 nM; IC50 [7]: 8 nM; IC50 [16]: 1 nM
CCc1c(C)[nH]c(=O)c(N(CC)CC)c1Cc1cc(C)cc(C)c1	1260 nM	6310	398 nM	2510 nM	16 nM	–
CCc1c(C)nc(O)c(N(C)C)c1C(=O)c1cccc(C)c1	–	39800	–	2000 nM	2.5 nM	–
CCc1c(C)[nH]c(=O)c(N(C)CC#N)c1Cc1cccc(C)c1	1580 nM	25100	316 nM	12600 nM	4 nM	–
